Results reported in ChEMBL document CHEMBL3792368, “Design, synthesis, and in vitro and biological evaluation of potent amino acid-derived thiol inhibitors of the metallo-β-lactamase IMP-1” (Eur J Med Chem, 2016).
Active and inactive are the calls of the source. The rule behind the calls is not given here.

tested on: Pseudomonas aeruginosa; experiment: Competitive inhibition of Pseudomonas aeruginosa 101/1477 IMP-1 expressed in Escherichia coli BL21(DE3) using benzylpenicillin as substrate assessed as residual activity measured for 5 mins by UV multiplate spectrophotometry
Outline: (§1)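 IMP-1 lacking the first 21 signal-peptide residues, expressed and purified by a previously published protocol. Kinetic assays were run at pH 7 and read out as residual enzyme activity. The chromogenic cephalosporin CENTA was not used as substrate because thiol inhibitors react with it.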

In order of falling Kic:
1. O=C(CCS)N[C@@H](Cc1ccc(OCc2ccccc2)cc1)C(=O)O  9.39 µM
2. O=C(CCCS)N[C@@H](Cc1c[nH]c2ccccc12)C(=O)O  8.62 µM
3. O=C(CCCS)N[C@@H](Cc1ccc(OCc2ccccc2)cc1)C(=O)O  5.85 µM
4. O=C(CCCS)N[C@@H](Cc1ccc(O)cc1)C(=O)O  5.63 µM
5. O=C(CCS)N[C@@H](Cc1ccc(O)cc1)C(=O)O  5.18 µM
6. O=C(CCS)N[C@@H](Cc1c[nH]c2ccccc12)C(=O)O  5.02 µM
7. O=C(CS)N[C@@H](Cc1ccc(O)cc1)C(=O)O  4.55 µM
8. O=C(CCCS)N[C@@H](Cc1ccccc1)C(=O)O  2.82 µM
9. O=C(CCS)N[C@@H](Cc1ccccc1)C(=O)O  1.45 µM
10. O=C(CS)N[C@@H](Cc1c[nH]c2ccccc12)C(=O)O  0.47 µM
11. CC(=O)SCC(=O)O  0.32 µM
12. O=C(CS)N[C@@H](Cc1ccccc1)C(=O)O  0.25 µM
13. O=C(CS)N[C@@H](Cc1ccc(OCc2ccccc2)cc1)C(=O)O  0.086 µM

target: not listed separately; experiment: Competitive inhibition of IMP-1 (unknown origin)

In the case of `O=C(CCS)N[C@H](Cc1ccccc1)C(=O)O`, the Ki is reported as 88 nM.

tested on: Pseudomonas aeruginosa; experiment: Uncompetitive inhibition of Pseudomonas aeruginosa 101/1477 IMP-1 expressed in Escherichia coli BL21(DE3) using benzylpenicillin as substrate assessed as residual activity measured for 5 mins by UV multiplate spectrophotometry; outline: as §1

`O=C(CCCS)N[C@@H](Cc1ccc(O)cc1)C(=O)O` and `O=C(CCS)N[C@@H](Cc1ccc(O)cc1)C(=O)O` cannot be ordered by Kiuc: over 1 mM for the first, over 1 mM for the second.

`O=C(CS)N[C@@H](Cc1ccc(O)cc1)C(=O)O` and `O=C(CS)N[C@@H](Cc1ccccc1)C(=O)O` cannot be ordered by Kiuc: over 1 mM for the first, over 1 mM for the second.

`O=C(CCS)N[C@@H](Cc1c[nH]c2ccccc12)C(=O)O` and `O=C(CCCS)N[C@@H](Cc1c[nH]c2ccccc12)C(=O)O` cannot be ordered by Kiuc: over 1 mM for the first, over 1 mM for the second.

Going from `CC(=O)SCC(=O)O` to `O=C(CCS)N[C@@H](Cc1ccccc1)C(=O)O`, the Kiuc rises from 0.00264 mM to 0.0602 mM (23-fold).

`O=C(CCS)N[C@@H](Cc1ccc(OCc2ccccc2)cc1)C(=O)O` and `O=C(CCCS)N[C@@H](Cc1ccc(OCc2ccccc2)cc1)C(=O)O` cannot be ordered by Kiuc: over 1 mM for the first, over 1 mM for the second.

`O=C(CS)N[C@@H](Cc1ccc(OCc2ccccc2)cc1)C(=O)O` and `O=C(CCCS)N[C@@H](Cc1ccccc1)C(=O)O` cannot be ordered by Kiuc: over 1 mM for the first, over 1 mM for the second.

Molecule `O=C(CS)N[C@@H](Cc1c[nH]c2ccccc12)C(=O)O` has a Kiuc of over 1 mM.

tested on: Escherichia coli BL21; experiment: Inhibition of IMP-1 in Escherichia coli BL21 assessed as imipenem MIC at 50 mM (reference value: 2 ug/ml)

With `O=C(CS)N[C@@H](Cc1ccc(OCc2ccccc2)cc1)C(=O)O` the MIC was 0.38 µg/mL.

tested on: Enterobacter cloacae; experiment: Inhibition of IMP-4 in Enterobacter cloacae ECL1 assessed as imipenem MIC at 50 mM (reference value: 1.5 ug/ml)

With `O=C(CS)N[C@@H](Cc1ccc(OCc2ccccc2)cc1)C(=O)O` the MIC was 0.38 µg/mL.

tested on: Enterobacter cloacae; experiment: Inhibition of IMP-4 in Enterobacter cloacae ECL2 co-expressing TEM1 assessed as imipenem MIC at 50 mM (reference value: 0.5 ug/ml)

In the case of `O=C(CS)N[C@@H](Cc1ccc(OCc2ccccc2)cc1)C(=O)O`, the MIC is reported as 0.5 µg/mL.

tested on: Enterobacter cloacae; experiment: Inhibition of IMP-4 in Enterobacter cloacae ECL2 co-expressing TEM1 assessed as reduction in imipenem MIC at 50 mM

In the case of `O=C(CS)N[C@@H](Cc1ccc(OCc2ccccc2)cc1)C(=O)O`, the inhibition is reported as “inactive”.

tested on: Escherichia coli BL21; experiment: Inhibition of IMP-1 in Escherichia coli BL21 assessed as reduction of imipenem MIC at 50 mM relative to control

With `O=C(CS)N[C@@H](Cc1ccc(OCc2ccccc2)cc1)C(=O)O` the fold change (FC) was 5.2.

tested on: Enterobacter cloacae; experiment: Inhibition of IMP-4 in Enterobacter cloacae ECL1 assessed as reduction of imipenem MIC at 50 mM relative to control

For `O=C(CS)N[C@@H](Cc1ccc(OCc2ccccc2)cc1)C(=O)O`, the fold change (FC) was 3.9.
